The target in series [1] is T1, Polyamine deacetylase HDAC10 (Homo sapiens, UniProt Q969S8).
T1 sequence (Q969S8 whole entry): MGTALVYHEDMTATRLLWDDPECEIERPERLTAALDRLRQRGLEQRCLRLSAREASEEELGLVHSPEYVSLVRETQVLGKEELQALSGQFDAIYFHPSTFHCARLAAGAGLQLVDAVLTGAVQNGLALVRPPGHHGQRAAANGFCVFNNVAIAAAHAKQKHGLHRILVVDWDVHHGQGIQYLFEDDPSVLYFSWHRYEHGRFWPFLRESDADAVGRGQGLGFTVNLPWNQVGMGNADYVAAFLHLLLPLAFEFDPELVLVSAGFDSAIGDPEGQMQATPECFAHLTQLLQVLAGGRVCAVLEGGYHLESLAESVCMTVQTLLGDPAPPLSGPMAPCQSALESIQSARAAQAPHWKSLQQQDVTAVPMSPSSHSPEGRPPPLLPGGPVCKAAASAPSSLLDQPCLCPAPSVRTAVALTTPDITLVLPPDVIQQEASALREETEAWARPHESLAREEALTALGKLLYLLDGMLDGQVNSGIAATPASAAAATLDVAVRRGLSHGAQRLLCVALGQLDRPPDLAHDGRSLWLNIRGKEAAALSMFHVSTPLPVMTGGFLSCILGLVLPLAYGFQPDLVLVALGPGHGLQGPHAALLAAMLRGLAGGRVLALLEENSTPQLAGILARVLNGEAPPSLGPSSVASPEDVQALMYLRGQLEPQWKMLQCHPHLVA
Briefly: Inhibition of recombinant full length human HDAC10 expressed in SF9 baculovirus using FAM- labelled acetylated peptide as substrate measured by Electrophoretic mobility shift assay.

The target of series [2] is T2, Protein deacetylase HDAC6 (Homo sapiens) (UniProt Q9UBN7).
T2 sequence (whole entry): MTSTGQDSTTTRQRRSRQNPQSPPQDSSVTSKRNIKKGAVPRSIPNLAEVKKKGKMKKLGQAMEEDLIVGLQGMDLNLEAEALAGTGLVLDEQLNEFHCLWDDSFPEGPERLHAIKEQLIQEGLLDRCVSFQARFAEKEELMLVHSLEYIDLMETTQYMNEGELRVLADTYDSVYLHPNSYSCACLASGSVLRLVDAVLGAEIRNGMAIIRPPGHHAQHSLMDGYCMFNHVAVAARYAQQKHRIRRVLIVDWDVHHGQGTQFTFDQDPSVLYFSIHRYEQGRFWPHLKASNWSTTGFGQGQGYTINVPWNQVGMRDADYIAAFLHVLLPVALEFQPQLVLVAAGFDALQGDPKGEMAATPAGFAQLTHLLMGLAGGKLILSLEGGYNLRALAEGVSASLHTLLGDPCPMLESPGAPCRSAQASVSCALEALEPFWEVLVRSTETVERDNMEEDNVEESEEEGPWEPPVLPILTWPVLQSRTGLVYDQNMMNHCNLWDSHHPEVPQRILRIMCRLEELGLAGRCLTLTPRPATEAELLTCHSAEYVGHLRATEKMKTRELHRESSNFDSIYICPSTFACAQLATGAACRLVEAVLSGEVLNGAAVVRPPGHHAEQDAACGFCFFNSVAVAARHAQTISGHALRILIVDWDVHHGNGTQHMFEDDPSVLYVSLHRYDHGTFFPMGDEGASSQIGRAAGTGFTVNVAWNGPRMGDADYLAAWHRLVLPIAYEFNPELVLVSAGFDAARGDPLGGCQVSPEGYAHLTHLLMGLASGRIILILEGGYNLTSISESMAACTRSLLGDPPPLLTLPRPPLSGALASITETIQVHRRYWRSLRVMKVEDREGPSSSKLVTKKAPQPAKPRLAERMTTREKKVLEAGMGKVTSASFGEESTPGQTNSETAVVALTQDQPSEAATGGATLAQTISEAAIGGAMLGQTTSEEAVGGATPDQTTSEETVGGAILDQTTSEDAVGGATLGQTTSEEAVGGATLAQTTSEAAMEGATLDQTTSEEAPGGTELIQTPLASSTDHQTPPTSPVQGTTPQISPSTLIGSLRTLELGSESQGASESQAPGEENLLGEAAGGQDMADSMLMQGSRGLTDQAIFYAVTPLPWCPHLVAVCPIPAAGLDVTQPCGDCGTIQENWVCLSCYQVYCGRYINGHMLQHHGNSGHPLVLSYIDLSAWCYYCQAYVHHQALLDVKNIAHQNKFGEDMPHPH
Briefly: Inhibition of HDAC6 in human MV4-11 cells assessed as increase in acetylation of alpha tubulin at 0.5 uM measured after 6 hrs by Western blot assay relative to histone H3 acetylation. The series is classed as cell-based. Summed up: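 MV4-11 cells were exposed to a range of concentrations for 6 h. Protein extracts were run on SDS-PAGE and immunoblotted for acetylated α-tubulin, acetylated histone H3 and acetylated histone H4, with HSC70 as the loading reference. A representative blot of three independent experiments is shown.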
A general note: In western blotting, separated proteins are transferred to a membrane and probed.

Series [3] relates to MV4-11. Briefly: Induction of apoptosis in human MV4-11 cells assessed as viable cells at 1 microM measured after 18 hrs by Annexin V/Propidium iodide stain based Flow cytometry assay (reference value: 53.27%). The series is classed as functional. To be noted: read-out: Activity. For orientation: A flow cytometer gives signals particle by particle.
Series [4] concerns MV4-11. Briefly: Induction of apoptosis in human MV4-11 cells assessed as early apoptotic cells at 0.5 microM measured after 18 hrs by Annexin V/Propidium iodide stain based Flow cytometry assay (reference value: 1.7%). The series is classed as functional.
Series [5] can be described thus: Half life in mouse hepatocytes measured after 120 mins by LC/MS/MS method. The series is classed as ADME, cell-based, Hepatocyte.
The nature of series [6]: Apparent permeability across basolateral to apical side in human Caco2 cells measured after 2 hrs by LC-MS/MS method. The series is classed as ADME, cell-based. The settings on record: Caco-2. In short, it runs like this:
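Bidirectional Caco-2 permeability was measured as Papp in the apical-to-basolateral and basolateral-to-apical directions. The efflux ratio was calculated from the two directional Papp values.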
On the technique in general: Caco-2 cells form a polarised layer with tight junctions and transporters.

Series [7] in a line: Cmax in CD1 mouse at 20 mg/kg, ip measured after 24 hrs by LC/MS/MS method. The series is classed as ADME, organism-based. Set-up: route intraperitoneal, dose 20 mg/kg, time 24 hrs. To be noted: in vivo.
The nature of series [8]: AUC (last) in CD1 mouse at 20 mg/kg, ip measured after 24 hrs by LC/MS/MS method. The series is classed as ADME, organism-based. Set-up: route intraperitoneal, dose 20 mg/kg, time 24 hrs. To be noted: in vivo.
Series [9] addresses Class 1 histone deacetylase (Homo sapiens) (UniProt Q13547+O15379+Q92769+Q9BY41). Briefly: Inhibition of HDAC class 1 in human HeLa cells assessed as acetylated H3 histone at 0.1 uM measured after 6 hrs by Immunofluorescent assay.

Active and inactive are the calls of the source. The calls are words filed in the database; no cut-off is given here. Bounds are passed on as bounds.

In general, IC50 refers to the concentration that gives 50% inhibition. What is called half-life is how long it takes for the measured level to halve. A high value points to slow loss. Broadly, the Papp B→A is the apparent permeability from the basolateral to the apical side of a cell layer. A word on the Cmax: it is the peak of the concentration-time curve. As a reminder, the AUC(0-t) is the area under the concentration-time curve up to a stated or last time point. High values mean high exposure, low ones low exposure.

Class 1 histone deacetylase (Homo sapiens), sequence (O15379 whole entry, looked up): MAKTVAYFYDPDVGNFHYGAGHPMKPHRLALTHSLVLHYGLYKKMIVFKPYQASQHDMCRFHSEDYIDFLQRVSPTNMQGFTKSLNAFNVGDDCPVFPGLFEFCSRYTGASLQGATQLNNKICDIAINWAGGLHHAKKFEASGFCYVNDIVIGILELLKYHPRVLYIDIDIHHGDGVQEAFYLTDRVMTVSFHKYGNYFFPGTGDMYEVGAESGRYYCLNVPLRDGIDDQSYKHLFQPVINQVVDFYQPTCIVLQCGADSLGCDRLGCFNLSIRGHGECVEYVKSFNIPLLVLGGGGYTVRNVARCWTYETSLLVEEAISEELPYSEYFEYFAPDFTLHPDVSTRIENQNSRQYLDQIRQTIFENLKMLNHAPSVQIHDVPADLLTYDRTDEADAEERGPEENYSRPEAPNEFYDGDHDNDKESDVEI
Class 1 histone deacetylase (Homo sapiens), sequence (Q13547 whole entry, looked up): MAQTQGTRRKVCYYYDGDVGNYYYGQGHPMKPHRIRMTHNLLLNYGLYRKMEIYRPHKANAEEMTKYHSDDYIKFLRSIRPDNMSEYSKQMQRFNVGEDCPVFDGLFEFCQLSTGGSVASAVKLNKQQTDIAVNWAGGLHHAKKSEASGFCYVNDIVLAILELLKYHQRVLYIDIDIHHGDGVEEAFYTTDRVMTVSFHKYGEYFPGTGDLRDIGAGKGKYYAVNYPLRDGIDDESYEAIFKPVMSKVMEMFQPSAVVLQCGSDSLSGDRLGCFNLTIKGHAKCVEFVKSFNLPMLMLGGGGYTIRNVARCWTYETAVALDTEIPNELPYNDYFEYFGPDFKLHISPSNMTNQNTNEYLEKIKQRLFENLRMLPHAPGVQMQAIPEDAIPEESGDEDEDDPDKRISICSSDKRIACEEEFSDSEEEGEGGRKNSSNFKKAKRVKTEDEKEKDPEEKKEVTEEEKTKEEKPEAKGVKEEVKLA
Class 1 histone deacetylase (Homo sapiens), sequence (Q92769 whole entry, looked up): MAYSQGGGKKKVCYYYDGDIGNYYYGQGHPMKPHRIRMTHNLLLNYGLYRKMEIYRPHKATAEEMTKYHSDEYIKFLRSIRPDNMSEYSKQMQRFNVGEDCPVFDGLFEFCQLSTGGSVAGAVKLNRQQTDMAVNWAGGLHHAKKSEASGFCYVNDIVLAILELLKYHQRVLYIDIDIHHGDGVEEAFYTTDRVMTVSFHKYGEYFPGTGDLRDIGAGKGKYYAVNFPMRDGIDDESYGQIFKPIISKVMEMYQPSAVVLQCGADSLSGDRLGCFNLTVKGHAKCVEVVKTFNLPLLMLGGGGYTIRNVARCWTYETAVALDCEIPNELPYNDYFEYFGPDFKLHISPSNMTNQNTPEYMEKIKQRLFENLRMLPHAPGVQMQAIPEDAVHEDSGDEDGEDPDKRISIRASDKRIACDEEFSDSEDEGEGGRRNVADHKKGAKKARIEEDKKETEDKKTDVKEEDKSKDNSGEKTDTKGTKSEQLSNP
Class 1 histone deacetylase (Homo sapiens), sequence (Q9BY41 whole entry, looked up): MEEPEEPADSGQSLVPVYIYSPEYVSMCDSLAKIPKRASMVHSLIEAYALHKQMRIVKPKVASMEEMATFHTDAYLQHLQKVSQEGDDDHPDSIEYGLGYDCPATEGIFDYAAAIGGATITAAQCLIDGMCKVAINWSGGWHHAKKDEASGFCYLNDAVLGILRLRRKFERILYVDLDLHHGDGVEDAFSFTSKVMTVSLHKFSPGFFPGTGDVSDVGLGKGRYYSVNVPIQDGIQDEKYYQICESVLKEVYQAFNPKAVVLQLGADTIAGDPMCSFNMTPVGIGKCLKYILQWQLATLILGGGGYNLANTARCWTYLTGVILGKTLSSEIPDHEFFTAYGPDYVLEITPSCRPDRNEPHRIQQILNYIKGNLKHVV

On to `O=C(NO)c1ccc(CNC(=O)c2c(F)c(F)c(F)c(F)c2F)cc1`, for which, in series [1], the IC50 is more than 1000 nM. Moreover, in series [2], the inhibition result was “Active”. The viability at 1 µM in [3] came out at 35.6%. Besides, the Activity in series [4] came out at 2.87%. For the same compound, the half-life in series [5] worked out at 50.9 min. In addition, the Papp B→A at 2 h in series [6] is 0.94 ×10⁻⁶ cm/s. In series [7], this compound showed a Cmax of 526 ng/mL. This compound also returned an AUC(0-t) at 24 h in [8] of 190 ng·h/mL. Moreover, in series [9], the inhibition entry was “inactive”.

For the origin of these results see ChEMBL document CHEMBL4706499, “PTG-0861: A novel HDAC6-selective inhibitor as a therapeutic strategy in acute myeloid leukaemia” (Eur J Med Chem, 2020).
